Screening data from PubChem.
HSP90 refold inh: HSP90 refolding inhibition in rabbit reticulocyte lysate; AID 1789; actives 0.91% (n = 290,000); luciferase refolding luminescence, 3 h; inhibition, % at 5.6 µM;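 active = inhibition above the screen-wide mean plus 3 SD, computed separately per campaign, cut at about 16% in these data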;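 also: 0% = DMSO wells and 100% = 60 µM geldanamycin wells; inhibitors lower the luminescence because luciferase stays unfolded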
STAT3 inh: reduces IL-6 driven STAT3 reporter signal; actives 0.89% (n = 190,000); U3A cells, IL-6 STAT3-luciferase reporter, luminescence; host cell line lacks STAT1; AID 862; inhibition, % at 5.5 µM;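 active = inhibition above the mean inhibition across all screened compounds plus 3 SD, cut at about 44% in these data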;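 also: 0% = DMSO only wells and 100% = 100 µM nifuroxazide control wells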
PPC-1+TRAIL kill: kills PPC-1 cancer cells in the presence of TRAIL. PPC-1 cells + TRAIL, ATPLite viability luminescence. cell killing (% activity), % at 4 µM or 5 µM. actives 0.41% (n = 220,000);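 active = cell killing above 50% in the first pass at 4 µM, then a duplicate retest at 5 µM averaging 50% or more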;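 also: plate controls were cells with TRAIL plus DMSO for no effect and medium-only wells lacking cells for full effect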
C8 TRAIL sens: caspase-8 TRAIL sensitization. NB7+C8 cells + TRAIL, ATPlite viability luminescence. inhibition (viability loss, TRAIL sensitization), % at 10 µM. actives 1% (n = 360,000). AID 624354;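 active = compounds causing at least 50% loss of cell viability in the single-dose screen, relative to plate controls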
STAT1 blocker: inhibitors of IFN-gamma induced STAT1 signaling; actives 0.35% (n = 200,000); inhibition, % at 5.5 µM; NIH 3T3 STAT1-luciferase reporter, luminescence;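 active = inhibition above a set limit, the mean inhibition across all tested compounds plus 3 SD, cut at about 34% in these data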;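 also: 0% = IFN-gamma with DMSO and 100% = IFN-gamma with 300 µM nifuroxazide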
STAT3 activator: increases IL-6 driven STAT3 reporter signal; AID 871; actives 0.91% (n = 190,000); activation (% of control), % at 5.6 µM; U3A cells, IL-6 STAT3-luciferase reporter, luminescence; 100% = signal with IL-6 EC80 alone;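 active = activation above the screen-wide mean of compound activation plus 3 SD, cut at about 130% in these data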;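 also: 0% = background luminescence of wells with medium and substrate only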
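System – human U3A cells carrying STAT3-luciferase construct · Probe or stimulus – Interleukin-6, 33 ng/mL · Schedule – compound 1 h, then IL-6 6 h at 37 °C · Signal – luminescence from STAT3-driven luciferase reporter · Evaluation – percent of IL-6-only median luminescence · Benchmarks – IL-6-only high control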
HSP90 inh confirm: confirmation of HSP90 inhibitors; inhibition, % at 5.9 µM; actives 64% (n = 2,300); rabbit reticulocyte lysate, luciferase refolding luminescence, 3 h; shares compounds with HSP90 refold inh; in the data active = inhibition above about 18%;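 also: 0% = vehicle wells and 100% = reference inhibitor wells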
FLuc counter: blocks native firefly luciferase in HSP90 counter-screen; shares compounds with HSP90 refold inh; purified native firefly luciferase, luminescence; inhibition, % at 5.9 µM; actives 48% (n = 2,300);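 active = inhibition above the mean inhibition of all tested sample wells plus 3 SD, cut at about 10% in these data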;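 also: 0% = DMSO with luciferase and 100% = wells lacking luciferase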
Target sequence (P08659 whole entry, looked up): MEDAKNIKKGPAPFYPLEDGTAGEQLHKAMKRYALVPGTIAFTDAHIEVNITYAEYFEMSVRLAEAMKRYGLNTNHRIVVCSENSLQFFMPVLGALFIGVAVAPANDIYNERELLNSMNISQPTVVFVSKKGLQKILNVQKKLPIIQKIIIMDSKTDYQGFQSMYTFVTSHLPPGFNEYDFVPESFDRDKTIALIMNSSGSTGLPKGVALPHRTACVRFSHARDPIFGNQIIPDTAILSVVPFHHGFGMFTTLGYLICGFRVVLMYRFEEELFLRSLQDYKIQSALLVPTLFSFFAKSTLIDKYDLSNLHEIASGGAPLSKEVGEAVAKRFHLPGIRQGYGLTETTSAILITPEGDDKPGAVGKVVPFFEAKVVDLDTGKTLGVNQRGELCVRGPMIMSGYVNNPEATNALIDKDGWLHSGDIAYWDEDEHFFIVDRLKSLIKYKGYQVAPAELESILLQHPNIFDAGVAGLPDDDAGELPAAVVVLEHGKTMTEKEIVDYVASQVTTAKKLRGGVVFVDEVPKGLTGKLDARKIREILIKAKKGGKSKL
Active calls of the source: *; / = no result given. Shown are actives, neighbours in structure and some others; about 2.3% of the full set was active somewhere.

SMILES	HSP90 refold inh	STAT3 inh	PPC-1+TRAIL kill	C8 TRAIL sens	STAT1 blocker	STAT3 activator	HSP90 inh confirm	FLuc counter
O=C(c1cccc(OC2CCN(Cc3cccc(OCCO)c3)CC2)c1)N1CCCC1	-3	/	/	-19	/	/	/	/
Cc1cc(C(=O)CSc2nc3ccccc3o2)c(C)n1CC1CCCO1 (centres undefined)	35*	36	15	38	-32	71	42*	46*
O=C(CCN1CCCCC1)N1CCc2c([nH]c3ccccc23)C1c1cccnc1 (centres undefined)	/	/	/	2	/	/	/	/
CCOc1ccc(-c2nc(CN3CCCC(C(=O)N4CCOCC4)C3)c(C)o2)cc1 (centres undefined)	18*	/	/	-11	/	/	24*	-3
O=C(CCn1c(=S)[nH]c2ccccc2c1=O)NCCc1ccccc1	59*	13	12	-13	4	91	5	-5
Cc1cc(NC(=O)Cc2ccccc2)nc2c1c(=O)oc1ccccc12	-1	33	-6	32	0	79	/	/
COc1ccc(-c2noc(CN(C)C(=O)c3ccc4c(c3)OCO4)n2)cc1OC	-4	/	/	-7	/	/	/	/
CC(=O)N1CCC(=NNc2nc3ccccc3s2)CC1	8	-12	3	-3	-39	116	/	/
CN=c1scc(-c2cccs2)n1/N=C/c1ccc(O)c(O)c1O	24*	45*	38	91*	47*	64	87*	78*
COc1ccc(NC(=O)C(=O)NCCN2CCN(C(=O)C(c3ccccc3)c3ccccc3)CC2)cc1	0	10	14	-7	2	100	/	/
CC(C)(C)c1ccc(C(=O)NC(=S)Nc2nc3c(s2)CCCC3)cc1	24*	-6	4	36	-9	103	57*	38*
COc1cc(/C(C)=N/Nc2ccc(C(=O)O)cc2)cc(OC)c1OC	25*	-7	24	-5	5	104	43*	34*
COc1ccc(-c2nc3ccccn3c2Cl)cc1	24*	/	/	72*	/	/	47*	30*
COc1ccc(CCNC(=O)Cc2cc(OC)c(OC)cc2Br)cc1OC	34*	0	3	1	-9	101	-3	-4
O=C(CNC(=O)C1COc2ccccc2O1)N/N=C/c1ccc([N+](=O)[O-])cc1 (centres undefined)	-1	/	/	-5	/	/	/	/
O=C(CSc1nnc(-c2ccccc2)n1Cc1ccccc1)N1CCOCC1	-2	3	8	-9	-4	101	/	/
Cn1ncc2c(Nc3ccc([N+](=O)[O-])cc3)nc(Cl)nc21	-3	/	-8	8	/	/	/	/
COc1cccc(CNC(=O)C2=C(C)C(=O)OC23CCC(C)CC3)c1 (centres undefined)	35*	10	13	-3	9	99	-2	-4
Cc1ccc(-c2cn(-c3ccccc3)c(=S)[nH]2)cc1C	19*	/	/	37	/	/	27*	15*
Cc1ccc(C(=O)CCS(=O)(=O)c2ccc(F)cc2)cc1	38*	/	/	-6	/	/	58*	79*
CN(C)c1ccc(CNc2nc3ccccc3s2)cc1	48*	/	/	/	/	/	73*	57*
CCCS(=O)(=O)N1CCC(C(=O)NCCCN2CCCC2=O)CC1	-1	-3	-2	-5	-6	105	/	/
CCC(=O)c1ccc(OCc2ccc(C(=O)OC)cc2)cc1	30*	18	14	-14	-23	86	62*	-3
CCN(CC)CCN1C(=O)C(O)=C(C(=O)c2cc3ccccc3o2)C1c1cccnc1 (centres undefined)	1	7	4	2	-2	95	/	/
Nc1c(N(CCC2=CCCCC2)C(=O)CCCOc2ccccc2)c(=O)[nH]c(=O)n1Cc1ccccc1	/	/	/	-7	/	/	/	/
SMILES	HSP90 refold inh	STAT3 inh	PPC-1+TRAIL kill	C8 TRAIL sens	STAT1 blocker	STAT3 activator	HSP90 inh confirm	FLuc counter
CCOc1ccc(C(=O)Nc2nnc(SCC(=O)NCC3CCCO3)s2)cc1 (centres undefined)	36*	/	/	92*	/	/	61*	44*
COc1ccc(OC)c(/C(C)=N/Nc2ccc(C(=O)O)cc2)c1	36*	2	5	-10	-2	104	25*	33*
CN1N=C(/C=C/c2ccccc2)CCC1=O	-2	13	5	10	-23	91	/	/
C/C(=N/Nc1ccc(C(=O)O)cc1)c1ccc(O)c(O)c1O	29*	-1	-8	7	1	99	54*	45*
O=C(NCc1cccs1)C1CCCCC1	26*	-3	0	2	1	100	-3	-7
O=C(Nc1nc2ccccc2[nH]1)NC1CCCCC1	23*	/	/	46	/	/	24*	6
COc1ccc(Nc2nc(-c3sc(N)nc3C)cs2)cc1	30*	-16	22	-12	-10	118	-4	-21
COc1ccc(CCNc2nc(-c3sc(N)nc3C)cs2)cc1OC	29*	1	15	-5	6	100	5	-5
CN(C)c1cccc2c1c(NC(=O)Nc1ccccc1)nn2C	1	/	6	-35	/	/	/	/
COc1ccccc1N=Cc1c(C)[nH]n(-c2ccc(C)cc2C)c1=O	0	-2	19	-1	-12	103	/	/
CCC(=O)c1cccc2c1N=CC1=C(CC(C)(C)CC1=O)N2	0	-7	33	6	4	106	/	/
c1csc(-c2nc(CN3CCSCC3)cs2)c1	27*	/	25	31	/	/	55*	31*
COc1nc(-c2ccccc2)cc(C(F)(F)F)n1	3	16	1	-17	3	90	/	/
Oc1cccc(/C=C/c2ccc3cccc(O)c3n2)c1	6	/	/	33	/	/	/	/
CC(C)CC(=O)Nc1ccc2oc(-c3ccncc3)nc2c1	-4	20	15	11	-21	89	/	/
C/C(=C\c1ccccc1)C(=O)Nc1ccc(Cl)cn1	18*	/	/	19	/	/	25*	21*
COc1ccc(C(=O)Nc2nc3c(s2)Cc2cc(OC)ccc2-3)cc1	6	28	10	8	-4	78	/	/
Cc1ccccc1Cn1c2ccccc2c2cn[nH]c(=O)c21	0	8	-12	-10	9	97	/	/
COc1ccc2c(c1)sc(=N)n2CC(=O)Nc1cc(C)cc(C)c1	0	-9	27	0	2	112	/	/
O=C(Nc1nc2ccccc2[nH]1)c1cccc(Br)c1	12	/	/	34	/	/	/	/
CC(=O)CSc1ccc(-c2nc3ccccc3[nH]2)cn1	24*	/	/	75*	/	/	46*	2
O=C(Cc1ccc(Cl)cc1)Nc1ccccc1Sc1ccccc1	-1	-4	0	19	-5	106	/	/
NC1=NS(=O)(=O)NC1c1cccc(Cl)c1 (centres undefined)	22*	-2	17	-11	1	103	-3	-6
O=C(c1cc(-c2ccccc2Cl)nc2ccccc12)N1CCN(c2ccccn2)CC1	/	/	/	18	/	/	/	/
OC[C@H]1O[C@@H](c2nc(-c3nc(-c4ccc(F)cc4)no3)cs2)[C@H](O)[C@@H]1O	/	/	/	27	/	/	/	/
O=C(CSc1nc2ccccc2c(=O)n1NC(=O)c1ccccc1)c1ccccc1	36*	-11	11	-23	-55	113	10	-2
CC(C)c1ccc(/C=C/C(=O)Nc2ccc(CN3CCOCC3)cc2)cc1	3	/	16	7	/	/	/	/
